Data from publication PMC8245906 (Acta Pharmaceutica Sinica. B, 2021).
Like-named read-outs stand apart in the source and are kept apart here.

Tests used:
[1] = Plasma stability in human plasma; assay type: in vitro ADME; conditions: 1 μmol/L, 80% plasma, 37 °C
Procedure, shortened: (§1)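 Test compound (1 µmol/L final) incubated in duplicate in pooled plasma diluted to 80% in 0.1 mol/L potassium phosphate, pH 7.4, at 37 °C. Aliquots taken at 0, 1, 3, 6 and 24 h, quenched with acetonitrile containing 0.1% formic acid, and centrifuged. Supernatant analysed by LC/MS/MS to derive plasma t1/2.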

[2] = Microsomal stability in human liver microsomes; assay type: in vitro ADME; conditions: for microsomal CLint at 1 μmol/L: human, liver microsomes, pH 7.4
Procedure, shortened: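 Human liver microsomes (0.5 mg/mL protein) in 0.1 mol/L potassium phosphate, pH 7.4, 37 °C, with 1 mmol/L NADPH and 1 mmol/L MgCl₂, or without NADPH. Test compound at 1 µmol/L final. For CYP3A inhibition, cobicistat was pre-incubated 5 min before the compound. Sampled at 0–60 min and quenched with acidified acetonitrile. LC/MS/MS gave t1/2 and CLint; at least duplicate.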

SARS-CoV-2 [3] = conditions: read-out: EC50 against SARS-CoV-2; A549-hACE2 cells; cited from earlier work
SARS-CoV-2 [4] = conditions: Vero E6 cells, cited from earlier work
[5] = Plasma stability in CD-1 mouse plasma; assay type: in vitro ADME, CD-1 mice
Procedure, shortened: as §1

[6] = Pharmacokinetics and oral bioavailability of GS-441524 in CD-1 mice; assay type: in vivo
[7] = Microsomal stability in CD-1 mice liver microsomes; assay type: in vitro ADME; conditions: for microsomal CLint at 1 μmol/L: CD-1, mouse, liver microsomes, pH 7.4
Procedure, shortened: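 Mouse liver microsomes (0.5 mg/mL protein, final) in 0.1 mol/L potassium phosphate, pH 7.4, 37 °C, with 1 mmol/L NADPH and 1 mmol/L MgCl₂. Started by adding test compound (1 µmol/L final). A no-NADPH control was run in parallel. Sampled at 0, 5, 15, 30 and 60 min and quenched in acidified acetonitrile. LC/MS/MS gave t1/2 and CLint. At least duplicate independent assays.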

[8] = tested on: major CYP enzymes including 1A1, 1A2, 2B6, 2C8, 2C9, 2C19, 2D6, 3A4, or 3A5; conditions: cited from earlier work
SARS-CoV-2 [9] = conditions: Calu-3 2B4 cells, cited from earlier work
[10] = Tissue distribution of GS-441524 and GS-443902 in CD-1 mice after oral dosing; assay type: in vivo; conditions: 20 mg/kg oral dose
CYP 2C8, 2D6 and 3A4 = conditions: cited from earlier work
[11] = human, after iv infusion of RDV, phase I; cited from earlier work
P-glycoprotein (P-gp) = conditions: cited from earlier work
[12] = read-out: EC50 against SARS-CoV-2
[13] = read-out: EC90 against SARS-CoV-2
[14] = male, CD-1, mouse, plasma, iv, 5 mg/kg
[15] = male, CD-1, mouse, plasma, po, 10 mg/kg

N#C[C@@]1(c2ccc3c(N)ncnn23)O[C@H](CO)[C@@H](O)[C@H]1O [GS-441524]
Plasma stability t1/2 Human [1]: >24 h
microsomal CLint at 1 μmol/L [2]: 1.9 ± 0.1 µL/min/mg
Remaining percentage at 60 min in HLMs ([2]; with NADPH, 60 min): over 91%
EC50 (SARS-CoV-2 [3]): 870 nM
EC50 (SARS-CoV-2 [4]; [12]): 470 nM
EC90 (SARS-CoV-2 [4]; [13]): 710 nM
Plasma stability t1/2 Mouse ([5]; 1 μmol/L, 80% CD-1 mouse plasma, 37 °C): >24 h
MRT [6, 14]: 1.7 h
Tmax [6, 14]: 0.083 h
Vd [6, 14]: 4.2 L/kg
clearance [6, 14]: 20 mL/min/kg
half-life [6, 14]: 2.5 h
AUC ([6]; male, CD-1, mouse, plasma, iv, 5 mg/kg, AUC0‒t, iv 5 mg/kg, CD-1 mice): 14.8 µM·h
AUC ([6]; male, CD-1, mouse, plasma, iv, 5 mg/kg, AUC0‒∞, iv 5 mg/kg, CD-1 mice): 14.8 µM·h
Cmax ([6]; male, CD-1, mouse, plasma, iv, 5 mg/kg, Cmax, iv 5 mg/kg, CD-1 mice): 11.6 µM
MRT [6, 15]: 4.2 h
Tmax [6, 15]: 1 h
half-life [6, 15]: 2.9 h
AUC ([6]; male, CD-1, mouse, plasma, po, 10 mg/kg, AUC0‒t, po 10 mg/kg, CD-1 mice): 16.8 µM·h
AUC ([6]; male, CD-1, mouse, plasma, po, 10 mg/kg, AUC0‒∞, po 10 mg/kg, CD-1 mice): 16.8 µM·h
CL (clearance) ([6]; po 10 mg/kg, CD-1 mice): 33.3 mL/min/kg
V (volume of distribution) ([6]; po 10 mg/kg, CD-1 mice): 8.4 L/kg
Plasma level from 0.25 to 2 h ([6]; po 10 mg/kg, CD-1 mice, 0.25 to 2 h): > 2 µM
Cmax ([6]; po 10 mg/kg, CD-1 mice, plasma, 10 mg/kg): 3.28 µM
microsomal CLint at 1 μmol/L [7]: 1.7 ± 0.4 µL/min/mg
Remaining percentage at 60 min in MLMs ([7]; with NADPH, 60 min): over 91%
Substrate of major CYP enzymes [8]: not a substrate
EC50 (SARS-CoV-2 [9]; [12]): 620 nM
EC90 (SARS-CoV-2 [9]; [13]): 1340 nM
Concentration in lung within the first 4 h ([10]; lung): ≥ 2.2 µM
Concentration in plasma within the first 4 h ([10]; plasma): ≥ 2.2 µM

CCC(CC)COC(=O)[C@H](C)N[P@](=O)(OC[C@H]1O[C@@](C#N)(c2ccc3c(N)ncnn23)[C@H](O)[C@@H]1O)Oc1ccccc1 [RDV, Remdesivir]
Remaining percentage of intact RDV at 60 min with NADPH/Cobi ([2]; HLMs, with NADPH/Cobi, 60 min): 38.5%
Remaining percentage of intact RDV at 60 min without NADPH ([2]; HLMs, without NADPH, 60 min): 26.1%
microsomal CLint at 1 μmol/L [2]: 1260 ± 68.6 µL/min/mg
half-life at 1 μmol/L ([5]; CD-1, mouse, plasma (80% in buffer), pH 7.4): < 1 min
Stability in CD-1 mouse plasma (in words) ([5]; wild-type CD-1 mouse plasma): undetectable within seconds
Substrate for CYP 2C8, 2D6 and 3A4 (CYP 2C8, 2D6 and 3A4): substrate
microsomal CLint at 1 μmol/L [7]: 1680 ± 130 µL/min/mg
Microsomal stability MLMs t1/2 ([7]; with cofactor NADPH, 1 μmol/L compound, 0.5 mg/mL microsomal protein): 48 ± 6 s
Plasma half-life (t1/2) [11]: about 1 h
Substrate of P-glycoprotein (P-gp) (P-glycoprotein (P-gp)): substrate
